The values below come from paper PMC7080047 (Medicinal Chemistry Research, 2014).

In assay [1] the test system is immune-activated NO production by mouse peritoneal cells. Description: in vitro nitric oxide. It is filed as cell-based. The conditions noted are these: for IC50: read-out: NO-inhibitory IC 50, LPS/IFN-γ stimulated mouse peritoneal cells, 24 h; for concentration at which NO-suppressive effects were already apparent: dose-response, Fig. 2. In short, it runs like this: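 Peritoneal lavage cells (8 mL saline) pooled from 4–10 female C57BL/6 mice, 8–10 weeks old, seeded at 2 × 10^6 cells/mL in RPMI-1640 with 10% FBS, 37 °C, 5% CO2. Test compound (DMSO stock diluted in medium; DMSO control) added for 24 h with IFN-γ 0.5 ng/mL plus E. coli LPS 0.1 ng/mL, duplicates. Supernatant nitrite measured by Griess reagent at A540 against a nitrite standard curve, expressed as % of control.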

The subject of assay [2] is NO production in chicken macrophages. The conditions noted are these: ref Sung et al., 1994; cited from earlier work.
For the next assay, the system named is HSV-2. Briefly: antiviral activity, HSV-2 in HeLa cells. It is filed as cell-based. The conditions noted are these: Human alphaherpesvirus 2, HeLa, read-out: antiviral EC50.
In assay [3] the test system is vesicular stomatitis virus (VSV). Briefly: microbe, parasite or virus in culture. It is filed as cell-based. The conditions noted are these: HeLa, read-out: antiviral EC50.
The test system of a further assay is vaccinia virus. Description: antiviral activity, vaccinia virus in HeLa cells. It is filed as cell-based. The settings on record: Orthopoxvirus vaccinia, read-out: antiviral EC50.
In assay [4] the test system is respiratory syncytial virus (RSV). Description: antiviral activity, respiratory syncytial virus in HeLa cells. The settings on record: human respiratory syncytial virus, read-out: antiviral EC50. It is filed as cell-based.
For a further assay, the system named is HIV-2. Briefly: antiviral activity, HIV-2 in CEM cells. It is filed as cell-based. The conditions noted are these: Human immunodeficiency virus 2, CCRF-CEM, read-out: antiviral EC50.
A further assay concerns Reovirus-1. Briefly: antiviral activity, Reovirus-1 in MDCK cells. It is filed as cell-based. The settings on record: read-out: antiviral EC50.
For the next assay, the system named is HIV-1. Description: antiviral activity, HIV-1 in CEM cells. It is filed as cell-based. The conditions noted are these: Human immunodeficiency virus 1, CCRF-CEM, read-out: antiviral EC50.
The test system of another assay is Parainfluenza 3-virus. Briefly: antiviral activity, Parainfluenza 3-virus in MDCK cells. It is filed as cell-based. The conditions noted are these: read-out: antiviral EC50.
In assay [5] the test system is viruses such as members of the Herpes, Picorna, and Pox groups. The conditions noted are these: ref Marcialis et al., 1973, 1974, La Colla et al., 1975; cited from earlier work.
For the next assay, the system named is HSV-1. Briefly: antiviral activity, HSV-1 in HeLa cells. It is filed as cell-based. The conditions noted are these: Human alphaherpesvirus 1, HeLa, read-out: antiviral EC50.
In a further assay the test system is Punta Toro virus. Briefly: antiviral activity, Punta Toro virus in MDCK cells. The settings on record: read-out: antiviral EC50. It is filed as cell-based.
For the next assay, the system named is Feline herpes virus. Briefly: antiviral activity, Feline herpes virus in CRFK cells. It is filed as cell-based. The settings on record: read-out: antiviral EC50.

Take “N-(3-aminomethyl)-benzylacetamide [1,400 W, reference compound]”: the IC50 in assay [1] was determined as 3.87 µM.

For `N=C(N)NN` [Aminoguanidine, aminoguanidine, reference compound], the IC50 in assay [1] came to 77.8 µM.

As for `Nc1cc(O)nc(N)n1` [2,4-diamino-6-hydroxypyrimidine], in assay [2], the “effect on NO production (in words)” value is given as “suppresses NO production”.

With `Nc1nc(Cl)cc(Cl)n1` [Compound B1, 2-amino-4,6-dichloropyrimidine], the EC50 (in the assay on HSV-2; in assay [3]; with vaccinia virus; in assay [4]; in the assay on HIV-2; in the assay on Reovirus-1) was > 100 µg/mL in each case. Besides, the EC50 in the assay with HIV-1, in the assay with Parainfluenza 3-virus, in the assay with HSV-1, in the assay with Punta Toro virus and in the assay with Feline herpes virus was > 100 µg/mL each time. Moreover, the “concentration required for antiviral activities described in the literature” value in [5] was ~100 µg/mL.

Regarding `Nc1nc(Cl)c(F)c(Cl)n1` [Compound B12, 5-fluoro-2-amino-4,6-dichloropyrimidine], the “concentration at which NO-suppressive effects were already apparent” value in [1] amounted to 2.5 µM. For the same compound, the “effect on immune-activated NO production (in words)” value in assay [1] (mouse peritoneal cells) is recorded as “nearly completely suppressed the production of NO”.

For `C#CCc1c(Cl)nc(N)nc1Cl` [Compound B6, 4,6-Dichloro-5-(prop-2-yn-1-yl)pyrimidin-2-amine], the “concentration at which NO-suppressive effects were already apparent” value in assay [1] was 2.5 µM.
